Reference: paper PMC9358627 (Journal of clinical pharmacology, 2021)
Read-outs that look alike come from different tables or passages of the source. Blank lines part the entries; values can stand above or below the compound they belong to.

Experiments:
[1] = human, in vivo, oral
Method in brief: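 Patients at steady state, same oral calcineurin inhibitor dose for ≥7 days. 0-h blood drawn before the ~7 AM dose to give trough. Samples iced, centrifuged, harvested within 60 min, stored −70°C until assay.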

[2] = assay type: in vivo, human; conditions: for AUC: Mycophenolic acid AUC6-12hr
Method in brief: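 Steady state with the same oral dose for ≥7 days, calcineurin inhibitor co-therapy. Pre-dose sample, then dosing ~7 AM, meals at 4 h, serial sampling over 12 h. Plasma iced, centrifuged, stored −70°C. LC/MS of test compound and its glucuronide, LLOQ 0.072 µg/mL. Non-compartmental AUC0-12h by linear trapezoidal rule. […] AUC6-12h/AUC0-12h gauges enterohepatic circulation.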

[3] = assay type: in vivo; conditions: human, plasma, oral, C12hr, phenotypic mean (±95% CI)
Method in brief: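 Stable kidney transplant recipients had held fixed doses for ≥7 days. Around 7 AM, after a 0-h draw, they took the oral test compound with a calcineurin inhibitor. Plasma was sampled serially over 12 h, iced, spun and stored at −70°C. LC/MS with internal standards (LLOQ 0.072 µg/mL) gave the 12-h trough. Three ABCC2 SNPs were TaqMan-genotyped in duplicate. THESIAS maximum-likelihood analysis estimated haplotype phenotypic means with 95% CI.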

[4] = Mycophenolic acid pharmacokinetic parameters by individual ABCC2 SNP genotype; assay type: in vivo; conditions: human, plasma, oral, mean; for AUC(0-t): Mycophenolic acid AUC0-12hr; for clearance: Mycophenolic acid Clearance
Method in brief: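 Stable transplant recipients were studied at steady state. Oral test compound was given with a calcineurin inhibitor, with meals 4 h post-dose. Serial 12-h plasma was analysed by LC/MS (standard curve 0.145–15.5 µg/mL). AUC0-12h came from the linear trapezoidal rule, non-compartmental. […] ABCC2 −24C>T, 1249G>A and 3972C>T were genotyped by TaqMan allelic discrimination, 10 ng DNA, in duplicate.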

[5] = following oral drug administration; attributed to enterohepatic circulation; ref [8],[12]; cited from earlier work
[6] = ABCC2 1249 G>A (rs2273697) All, N=147
[7] = ABCC2 3972 C>T (rs 3740066) All, N=146
[8] = ABCC2 −24C>T (rs717620) All, N=147

concentration at 0 h [1]: 7.2 ± 1.89 ng/mL
SMILES: C=CC[C@@H]1/C=C(\C)C[C@H](C)C[C@H](OC)[C@H]2O[C@@](O)(C(=O)C(=O)N3CCCC[C@H]3C(=O)O[C@H](/C(C)=C/[C@@H]3CC[C@@H](O)[C@H](OC)C3)[C@H](C)[C@@H](O)CC1=O)[C@H](C)C[C@@H]2OC [Tacrolimus, tacrolimus]

Mycophenolic acid CL/F ([2]; All (N=147), steady state, oral, mean ± SD): 15.99 ± 9.41 L/h
Enterohepatic Recirculation, patients ([2]; Cyclosporine (n=80), 36 patients): 36 (45.0%)
Mycophenolic acid CL/F ([2]; Cyclosporine Group (n=80), mycophenolate mofetil, mean ± SD): 20.50 ± 9.99 L/h
Mycophenolic acid AUC0-12hr ([2]; Cyclosporine Group (n=80), mean ± SD): 40.82 ± 17.60 mg●hr/L
Enterohepatic Recirculation, patients ([2]; Tacrolimus (n=67), 52 patients): 52 (77.61%)
Mycophenolic acid CL/F ([2]; Tacrolimus Group (n=67), enteric-coated mycophenolate sodium, mean ± SD): 10.60 ± 4.71 L/h
AUC(0-t) ([2]; human, plasma, oral, Mycophenolic acid AUC0-12hr, Tacrolimus Group (n=67), mean ± SD): 68900 ± 30900 ng·h/mL
AUC ([2]; human, plasma, oral, All (N=147), mean ± SD): 19100 ± 15200 ng·h/mL
AUC ([2]; human, plasma, oral, Cyclosporine Group (n=80), mean ± SD): 13100 ± 7150 ng·h/mL
AUC ([2]; human, plasma, oral, Tacrolimus Group (n=67), mean ± SD): 26200 ± 18800 ng·h/mL
patients achieving the therapeutic range of AUC0-12h from 30 to 60 mg●h/L ([2]; patients receiving cyclosporine): 56.3%
patients achieving the therapeutic range of AUC0-12h from 30 to 60 mg●h/L ([2]; tacrolimus group): 34.3%
slower apparent clearance ([2]; tacrolimus group compared with cyclosporine group): 48%
patients exhibiting enterohepatic circulation ([2]; tacrolimus regimen): More than 75%
concentration at 12 h ([3]; All (N=147), variant haplotype (CGT)): 1010 ng/mL
concentration at 12 h ([3]; All (N=147), wildtype haplotype (CGC)): 1630 ng/mL
concentration at 12 h ([3]; Cyclosporine Group (n=80), variant haplotype (CGT)): 783 ng/mL
concentration at 12 h ([3]; Cyclosporine Group (n=80), wildtype haplotype (CGC)): 965 ng/mL
concentration at 12 h ([3]; Tacrolimus Group (n=67), variant haplotype (CGT)): 1330 ng/mL
concentration at 12 h ([3]; Tacrolimus Group (n=67), wildtype haplotype (CGC)): 2250 ng/mL
AUC(0-t) [4, 6]: 53600 ng·h/mL
AUC(0-t) [4, 7]: 53400 ng·h/mL
AUC(0-t) [4, 8]: 53600 ng·h/mL
clearance [4, 6]: 266 mL/min
clearance [4, 7]: 268 mL/min
clearance [4, 8]: 266 mL/min
SMILES: COc1c(C)c2c(c(O)c1C/C=C(\C)CCC(=O)O)C(=O)OC2 [Mycophenolic acid, mycophenolic acid]
secondary mycophenolic acid peak, time of appearance [5]: 6 to 12 h
